In ChEMBL document CHEMBL3612047, “Synthesis, antiproliferative activity and possible mechanism of action of novel 2-acetamidobenzamides bearing the 2-phenoxy functionality” (Bioorg Med Chem, 2015):
Active and inactive are the calls of the source. No cut-off for these calls is given here.

What was measured:
[1] = test system: OVCAR-4; assay: Growth inhibition of human OVCAR4 cells by NCI standard protocol based method; type: functional
Summary of the method: (§1)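 NCI full 60-cell-line panel, 5-dose assay to the NCI standard protocol. GI₅₀ is the molar concentration inhibiting 50% net cell growth. Mean graph midpoint is averaged over all lines; where the effect is not reached, the highest tested concentration is used.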

[2] = Growth inhibition of human BT549 cells by NCI standard protocol based method; type: functional; details: BT-549; summary of the method: as §1
[3] = test system: K562; assay: Reduction in cell size of human K562 cells at 10 and 25 uM incubated for 48 hrs by light microscopy; type: functional, cell-based
Summary of the method: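 K562 cells (8 × 10³/well) plated on poly-D-lysine-coated wells and treated at 10 or 25 μM for 48 h. Examined by light microscopy at 200× for shape, detachment, cell number and cell size.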

[4] = test system: K562; assay: Induction of cell cycle arrest in human K562 cells assessed as accumulation at G0/G1 phase at 10 uM incubated for 48 hrs by propidium iodide staining based flow cytometry (reference value: 56.6%); type: functional
[5] = test system: K562; assay: Induction of apoptosis in human K562 cells assessed as reduction in pro-caspase-6 levels at 10 uM incubated for 48 hrs by Western blot method relative to basal level; type: functional; details: K562, 48 h
Summary of the method: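 K562 cells were seeded at 1.5 × 10⁵/well and treated 48 h. Lysate protein was measured by Lowry assay and run on SDS-PAGE. Blots on nitrocellulose were probed with alkaline phosphatase-conjugated antibodies to pro-caspases 3 and 6. Loading was checked by Ponceau red and β-actin immunoblot, with level expressed against basal. Three independent experiments.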

SMILES | GI50 [1] | GI50 [2] | Activity [3] | Activity [4] | inhibition at 10 µM [5]
COc1cc(NC(=O)COc2ccccc2)c(C(N)=O)cc1OC | > 100 µM | 0.77 µM | Active | 39.4% | 50%
COc1ccc(NC(=O)COc2ccccc2)c(C(N)=O)c1 | > 100 µM | – | – | – | –
NC(=O)c1cc(I)ccc1NC(=O)COc1ccccc1 | – | – | Active | 45.2% | 20%
